Screening data: PubChem, several laboratories
HNF4A DNA FP = change in binding of human HNF4 alpha to DNA; HNF4a-FITC DNA binding, fluorescence polarization, 1 h; 360,000 compounds, 0.3% hits; activity change, % at 10 µM; in the data active = activity change above about 30%, passing the limit was not always enough
Rpn11 block = Rpn11 (human) deubiquitinase inhibition; O00487; human 26S proteasome, Ub4-pepOG fluorescence polarization; 20S core pre-blocked with epoxomicin; inhibition, % at 20 µM; 360,000 compounds, 0.59% hits; AID 588493;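 active = inhibition at 20 µM, scaled to each plate's controls, above about 33%, limit read from the data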
TPT1 inh = blocks Candida albicans tRNA 2'-phosphotransferase. recombinant caTPT1, FP RNA substrate dephosphorylation. inhibition, % at 5 µM. 300,000 compounds, 0.81% hits;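 active = inhibition above the mean of all tested compounds plus 3 SD, set per screening campaign, cut at about 24% in these data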;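 note: plate controls were DMSO alone for no effect and ferristatin control at 100 nM for full effect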
CSN inh = inhibitors of human CSN-mediated cullin deneddylation; Purified CSN, SCF-Nedd8-OG deneddylation, fluorescence polarization; 360,000 compounds, 0.38% hits; Q92905; AID 651999; inhibition, % at 12.5 µM;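 active = pattern-corrected inhibition above about 35%, with an unprinted fluorescence ratio check between 0.5 and 1.5, limit read from the data, passing the limit was not always enough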;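 note: 0% = enzyme with substrate and 100% = substrate without enzyme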
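Material: human Csn5 produced in HEK293T cells; Input: enzyme 0.24 nM; Reagent: SCFSkp2-Nedd8OG substrate at 10 nM final; Dosing: 12.5 µM compound; Incubation: 90 min reaction at room temperature; Detection: fluorescence polarization of the substrate; Evaluation: % inhibition of substrate cleavage by Csn5; Control set: substrate-only high control, full reaction low control.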
SENP1 FRET inh = SENP1 (human) catalytic domain inhibition; inhibition, % at 10 µM; 360,000 compounds, 0.21% hits; recombinant SENP1 catalytic domain, CyPet-SUMO1-YPet FRET cleavage; Q9P0U3;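 active = inhibition at least 30% at 10 µM, raw YFP signal under a set limit, fluorescence ratio 0.5 to 1.5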;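 note: 0% = enzyme with DMSO and 100% = no enzyme wells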
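Controls: no-enzyme wells low, DMSO-plus-enzyme wells high control. Test system: human recombinant His6-tagged SENP1 catalytic domain enzyme. Reagent: SFCypet-SUMO1-SFYpet FRET protein substrate, 25 nM final. Doses: one dose per compound, 10 µM, 0.5% DMSO. Detection: FRET, CFP and YFP emission. Timing: 50 min reaction at room temperature.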
TPT1 inh confirm = TPT1 (C. albicans) inhibition, confirmation; inhibition, % at 5 µM; shares compounds with TPT1 inh; 2,400 compounds, 74% hits; recombinant caTPT1, fluorescence polarization, RNase T1 coupled;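 active = inhibition above the primary screen limit, the mean inhibition of all tested compounds plus 3 SD, cut at about 25% in these data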
RNase T1 inh = counter-screen for TPT1 inhibitors: inhibitors of Aspergillus oryzae RNase T1. shares compounds with TPT1 inh. RNase T1 cleavage, fluorescence polarization, 1536-well. inhibition, % at 5 µM. 2,400 compounds, 83% hits. AID 2153;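 active = inhibition above the solvent-only control well mean plus 3 SD, limit set per screening run, cut at about 23% in these data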;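 note: plate controls were DMSO wells with enzyme for no effect and wells without RNase T1 for full effect; inhibitors block cleavage so intact labeled substrate keeps polarization high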
Rpn11 confirm = Rpn11 inhibition confirmation, single concentration; purified human 26S proteasome, Ub4-pepOG fluorescence polarization; proteasome pretreated with epoxomicin; 1,900 compounds, 29% hits; inhibition, % at 20 µM; shares compounds with Rpn11 block
MMP-2 counter = counter-screen for RPN11 inhibitors: inhibition of human MMP-2 | shares compounds with Rpn11 block | AID 602330 | recombinant MMP-2, FRET peptide cleavage fluorescence | inhibition, % at 20 µM | 1,900 compounds, 4% hits;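 note: human MMP-2 activated beforehand with APMA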
Target sequence (P08253 whole entry, looked up): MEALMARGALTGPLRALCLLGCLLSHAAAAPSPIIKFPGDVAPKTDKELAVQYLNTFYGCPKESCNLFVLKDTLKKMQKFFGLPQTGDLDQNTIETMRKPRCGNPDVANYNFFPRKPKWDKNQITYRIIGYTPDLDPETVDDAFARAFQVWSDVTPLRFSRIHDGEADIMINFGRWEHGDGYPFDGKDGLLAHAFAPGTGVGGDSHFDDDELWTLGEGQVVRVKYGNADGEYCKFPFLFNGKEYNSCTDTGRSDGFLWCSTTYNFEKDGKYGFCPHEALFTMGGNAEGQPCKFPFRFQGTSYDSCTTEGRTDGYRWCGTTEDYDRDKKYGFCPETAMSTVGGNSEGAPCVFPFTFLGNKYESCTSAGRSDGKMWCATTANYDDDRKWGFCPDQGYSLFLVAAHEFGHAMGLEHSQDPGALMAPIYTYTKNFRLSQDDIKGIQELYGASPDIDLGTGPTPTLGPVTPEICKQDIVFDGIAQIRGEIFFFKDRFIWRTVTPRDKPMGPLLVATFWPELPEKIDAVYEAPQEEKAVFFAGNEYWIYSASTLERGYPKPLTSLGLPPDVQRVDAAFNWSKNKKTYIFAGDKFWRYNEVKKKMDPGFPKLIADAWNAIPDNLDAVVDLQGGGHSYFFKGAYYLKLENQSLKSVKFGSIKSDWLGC
Thrombin FP = counter-screen for RPN11 inhibitors: inhibition of bovine thrombin; shares compounds with Rpn11 block; bovine thrombin cleavage of Ub4-pepOG, fluorescence polarization; inhibition, % at 20 µM; 1,900 compounds, 13% hits; AID 602333;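 active = mean inhibition at least 40% at 20 µM, or signal 3 deviations below plate average, so some actives read negative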;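 note: plate controls were thrombin with DMSO for no effect and buffer wells lacking thrombin for full effect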
* marks the source's active call; other numbers are inactive results; nt = no result shown; ! = repeats disagree. Only some compounds are listed: those with a hit (about 1.6% of all), similar ones and a draw of the others. Cut-off read from the data, not from the text of the source, unless noted: active = inhibition above about 40%; inactive = the rest.

SMILES	HNF4A DNA FP	Rpn11 block	TPT1 inh	CSN inh	SENP1 FRET inh	TPT1 inh confirm	RNase T1 inh	Rpn11 confirm	MMP-2 counter	Thrombin FP
COc1cccc(-n2c(SCC(=O)N3CCc4ccccc43)nnc2-c2c[nH]c3ccccc23)c1	-2	3	1	0	3	nt	nt	nt	nt	nt
COc1ccc(/C=C2/SC(=S)N(CCC(=O)N3CCN(C)CC3)C2=O)cc1	-2	-5	2	0	-25	nt	nt	nt	nt	nt
Cc1ccc(C(=O)N2CCN(c3ccc(NC(=O)COc4ccccc4C)cc3)CC2)cc1	-1	-1	1	1	3	nt	nt	nt	nt	nt
COC(=O)/C=C1\SC(=Nc2ccc(Cl)c(Cl)c2)NC1=O	0	5	-4	1	2	nt	nt	nt	nt	nt
Nc1c(C(=O)N/N=C/c2ccc(F)cc2)oc2nc(-c3ccccc3)cc(-c3ccco3)c12	33	44*	34*	10	-35	109*	112*	94*	-18	20
COc1ccc(S(=O)(=O)N2CCC[C@H]2C(=O)N2CCC[C@H]2C(=O)NCc2ccc(F)cc2F)cc1C	2	nt	nt	-3	1	nt	nt	nt	nt	nt
COc1ccc(CCNC(=O)CS(=O)Cc2nc(-c3cccs3)oc2C)cc1OC (centres undefined)	2	120*	3	-4	-2	nt	nt	12	-6	13
O=C(COC(=O)/C=C/c1cc(Br)ccc1F)NC1CC1	1	3	nt	1	-3	nt	nt	nt	nt	nt
COc1cc2c(cc1OC)C(C)N(CC(=O)Nc1ccc(S(=O)(=O)N3CCCC3)cc1)CC2 (centres undefined)	6	53*	4	6	-6	nt	nt	-8	-20	-9
Cc1cc(C(=O)N/N=C/c2ccc(-c3cccc(Br)c3)o2)n[nH]1	0	17	-4	3	-3	nt	nt	nt	nt	nt
O=C(CSc1nc2ccccc2s1)c1cc2ccccc2o1	3	56*	56*	-2	-14	16	25*	29	20	15
O=C(N/N=C/c1cn(Cc2ccccc2)c2ccccc12)c1cccnc1	5	-16	1	0	2	nt	nt	nt	nt	nt
CC(C)N(C(=O)C[n+]1ccc(/C=N/O)cc1)C(C)C	-1	44*	-2	1	-1	nt	nt	-14	-20	-26
N#C/C(=C\c1ccc(O)c(O)c1)C(=O)Nc1ccccc1	4	56*	33*	5	-34	40*	48*	91*	9	27
Cc1cc(/C=N/n2cnnc2)c(C)n1-c1ccc(Cl)cc1	2	-1	-1	-2	1	nt	nt	nt	nt	nt
Cc1cc(/C=C2\SC(=S)NC2=O)c(C)[nH]1	57*	84*	131*	93	-27	97*	108*	45*	17	38
Cc1cc2oc(=O)cc(COC(=O)c3n[nH]c4ccccc34)c2cc1C	-3	4	8	-2	1	nt	nt	nt	nt	nt
CCCCNC(=O)N1CCN(Cc2cccc(F)c2)CC1	-3	-7	9	-2	1	nt	nt	nt	nt	nt
CN(C)c1ccc(/C=C(/NC(=O)c2ccccc2)C(=O)N2CCCC2)cc1	5	64*	60*	38*	6	35*	44*	0	29	-4
NCCCC[C@@H]1NC(=O)[C@H](CCC(=O)O)NC(=O)c2cc([N+](=O)[O-])cc(I)c2SC[C@@H](C(=O)NCC(N)=O)NC1=O	10	7	-3	0	-2	nt	nt	nt	nt	nt
COc1cc2cc(NC(C)=O)cc(NCc3ccccc3)c2cc1OC	0	15	nt	4	-2	nt	nt	nt	nt	nt
N#Cc1ccc(-c2cccnc2)nc1SCC(=O)Nc1sc2c(c1C#N)CCC2	5	48*	46*	9	20	18	29*	26	9	20
O=C(NNS(=O)(=O)c1ccc(Br)cc1)c1sccc1-n1cccc1	1	-3	-3	-5	-1	nt	nt	nt	nt	nt
CC(=NNC(N)=S)c1ccc2cc3c(cc2c1)OCO3	5	-2	nt	5	3	nt	nt	nt	nt	nt
Cc1c(N=C/C=C2/N(C)c3ccccc3C2(C)C)c(=O)n(-c2ccccc2)n1C	2	47*!	42*	3	-41	37*	48*	33	-8	30
SMILES	HNF4A DNA FP	Rpn11 block	TPT1 inh	CSN inh	SENP1 FRET inh	TPT1 inh confirm	RNase T1 inh	Rpn11 confirm	MMP-2 counter	Thrombin FP
CSc1ccc(/C=C/C(=O)c2c(O)cc(C)oc2=O)cc1	3	53*	73*	11	-28	26*	46*	70*	-11	131*
Cc1ccc(N=C2NC(=O)/C(=C/c3cccs3)S2)cc1C	34	99*	30*	33	36*	46*	59*	64*	3	0
O=C(O)CSc1ncnc2scc(-c3ccc(Br)cc3)c12	2	51*	35*	3	2	46*	55*	37	-1	25
Cc1ccc(S(=O)(=O)NCC(=O)OCC(=O)Nc2ccccc2OC(F)F)cc1	6	2	0	-4	2	nt	nt	nt	nt	nt
COc1cc(/C=C(\C#N)c2nc(-c3cc4ccccc4oc3=O)cs2)ccc1O	41	72*	38*	28	-25	52*	58*	19	36	-40
CCc1cc2c(SCc3nc4sc(C(C)=O)c(C)c4c(=O)[nH]3)ncnc2s1	35	65*	37*	17	-2	33*	50*	77*	55*	46*
CCOc1ccc(NC(=O)OCCN2CCN(CCc3ccccc3)C(C)C2)cc1 (centres undefined)	2	-4	nt	3	2	nt	nt	nt	nt	nt
CCOC(=O)C1CCC2(CC1)C(C#N)=C(N)Oc1n[nH]c(C)c12 (centres undefined)	3	-8	0	-4	1	nt	nt	nt	nt	nt
Cc1cc(N2CCOCC2)ccc1/C=C1/SC(=O)NC1=O	1	4	7	-5	-31	nt	nt	nt	nt	nt
N=C1/C(=C\c2ccc(SCc3ccccc3)o2)C(=O)N=C2SC(CC(=O)N3CCOCC3)=NN12	12	41*	27*	13	-66	28*	39*	8	-4	-4
COc1ccc(C(=O)N2C(=S)NC(=O)/C2=C\c2ccc(C)cc2)cc1	19	63*	34*	43*	-115	42*	57*	107*	20	75*
O=C(Nc1ccc(F)cc1)C(c1ccnc2ccccc12)N1CCN(c2cccc(C(F)(F)F)n2)CC1 (centres undefined)	4	nt	nt	-3	1	nt	nt	nt	nt	nt
O=C1[C@@H]2Cc3c([nH]c4ccccc34)C(c3ccc([N+](=O)[O-])cc3)N2C(=O)CN1C1CC1 (some centres undefined)	3	-7	0	-2	2	nt	nt	nt	nt	nt
